Data set [1] addresses T1, UDP-glucuronosyltransferase 2B7 (Homo sapiens, UniProt P16662).
T1 sequence (P16662 whole entry): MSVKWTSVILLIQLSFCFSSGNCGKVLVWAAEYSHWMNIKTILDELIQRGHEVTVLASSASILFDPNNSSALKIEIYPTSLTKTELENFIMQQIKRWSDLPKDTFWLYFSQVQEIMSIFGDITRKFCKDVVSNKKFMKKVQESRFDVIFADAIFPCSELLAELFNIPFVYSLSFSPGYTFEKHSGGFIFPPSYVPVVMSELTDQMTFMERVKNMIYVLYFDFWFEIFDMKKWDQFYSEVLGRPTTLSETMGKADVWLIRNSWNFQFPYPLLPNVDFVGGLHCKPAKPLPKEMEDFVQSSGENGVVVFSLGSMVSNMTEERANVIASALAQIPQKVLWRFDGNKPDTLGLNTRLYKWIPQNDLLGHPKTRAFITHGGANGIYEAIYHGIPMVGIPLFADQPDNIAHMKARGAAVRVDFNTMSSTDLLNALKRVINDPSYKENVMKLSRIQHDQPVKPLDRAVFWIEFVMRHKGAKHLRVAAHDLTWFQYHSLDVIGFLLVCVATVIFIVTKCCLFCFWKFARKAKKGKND
The experiment in a line: Activity of human UGT2B7 expressed in microsomes isolated from baculovirus infected insect cell assessed as enzyme-mediated 3-(4-((6-methoxy-1-methyl-1H-benzo[d]imidazol-2-yl)methoxy)phenyl)-2-(methylthio)propanoic acid formation at 20 uM after 4 hrs by radio-HPLC/LC-MS/MS analysis in presence of NADPH-generating system/SAM and UDPGA/SAM in presence of UDPGA and UDPGA/SAM. The class given is ADME.

The target of data set [2] is T1, UDP-glucuronosyltransferase 2B7. The experiment in a line: Activity of human UGT2B7 expressed in microsomes isolated from baculovirus infected insect cell assessed as enzyme-mediated (2S,3S,4S,5R,6R)-6-((1-carboxy-2-(4-((6-methoxy-1-methyl-1H-benzo[d]imidazol-2-yl)methoxy)phenyl)ethylthio)carbonylamino)-3,4,5-trihydroxytetrahydro-2H-pyran-2-carboxylic acid formation at 20 uM after 4 hrs by radio-HPLC/LC-MS/MS analysis in presence of NADPH-generating system/SAM. The class given is ADME.

For data set [3], the target named is T2, UDP-glucuronosyltransferase 1A3 (Homo sapiens, UniProt P35503).
T2 sequence (P35503 whole entry): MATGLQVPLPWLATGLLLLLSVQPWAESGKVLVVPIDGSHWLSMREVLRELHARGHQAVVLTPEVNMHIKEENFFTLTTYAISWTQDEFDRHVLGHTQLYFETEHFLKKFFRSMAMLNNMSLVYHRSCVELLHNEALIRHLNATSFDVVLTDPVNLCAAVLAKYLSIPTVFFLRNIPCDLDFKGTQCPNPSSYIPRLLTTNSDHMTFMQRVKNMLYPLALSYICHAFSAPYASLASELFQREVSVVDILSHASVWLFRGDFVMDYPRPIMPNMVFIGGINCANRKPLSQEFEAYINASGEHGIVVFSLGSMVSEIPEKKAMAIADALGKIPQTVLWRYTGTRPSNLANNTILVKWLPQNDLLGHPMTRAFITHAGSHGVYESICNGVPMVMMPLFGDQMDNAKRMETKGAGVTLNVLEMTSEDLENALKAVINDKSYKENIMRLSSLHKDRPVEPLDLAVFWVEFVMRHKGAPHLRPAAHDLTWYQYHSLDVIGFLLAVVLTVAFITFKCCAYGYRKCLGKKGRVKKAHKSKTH
The data set is described as follows: Activity of human UGT1A3 expressed in microsomes isolated from baculovirus infected insect cell assessed as enzyme-mediated 2-amino-3-((1-carboxy-2-(4-((6-methoxy-1-methyl-1H-benzo[d]imidazol-2-yl)methoxy)phenyl)ethyl)disulfanyl)propanoic acid formation at 20 uM after 4 hrs by radio-HPLC/LC-MS/MS analysis in presence of UDPGA and UDPGA/SAM. The class given is ADME. In outline: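 Alamethicin (50 μg/mg protein, 15 min on ice) pretreated expressed human UGT microsomes (1 mg/ml protein) from baculovirus-infected insect cells. Incubation with [¹⁴C]rivoglitazone (20 μM) in 100 mM Tris-HCl (pH 7.5) with 10 mM MgCl₂, started by 5 mM UDPGA, 4 h at 37°C with shaking. UGT insect-cell control supersomes were run alongside. Acetonitrile stop, concentrated supernatant analysed by radio-HPLC, LC-MS and LC-MS/MS.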

The target in a further data set is Cytochrome P450 3A4 (Homo sapiens, UniProt P08684). The data set is described as follows: Activity of human CYP3A4 expressed in microsomes isolated from baculovirus infected insect cell assessed as enzyme-mediated 5-(4-((6-methoxy-1H-benzo[d]imidazol-2-yl)methoxy)benzyl)thiazolidine-2,4-dione formation at 20 uM after 2 hrs by radio-HPLC/LC-MS/MS analysis in presence of NADPH-generating system and NADPH-generating system/SAM. The class given is ADME.

Data set [4] is described as follows: Drug metabolism in human hepatocytes assessed as formation of (2S,3S,4S,5R,6R)-3,4,5-trihydroxy-6-(5-(4-((6-methoxy-1-methyl-1H-benzo[d]imidazol-2-yl)methoxy)benzyl)-2,4-dioxothiazolidin-3-yl)tetrahydro-2H-pyran-2-carboxylic acid at 30 uM after 3 hrs by radio-HPLC/LC-MS/MS analysis in presence of UDPGA and UDPGA/SAM. Format: ADME, cell-based, Hepatocyte.
In another data set the target is Cytochrome P450 3A5 (Homo sapiens, UniProt P20815). The experiment in a line: Activity of human CYP3A5 expressed in microsomes isolated from baculovirus infected insect cell assessed as enzyme-mediated 3-(4-((6-methoxy-1-methyl-1H-benzo[d]imidazol-2-yl)methoxy)phenyl)-2-(methylthio)propanamide formation at 20 uM after 2 hrs by radio-HPLC/LC-MS/MS analysis in presence of NADPH-generating system/SAM. The class given is ADME. In outline:
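cDNA-expressed human CYP3A5 in baculovirus-insect-cell microsomes (1 mg/ml protein) was incubated with [¹⁴C]rivoglitazone (20 μM) in 50 mM potassium phosphate (pH 7.4) or 100 mM Tris-HCl (pH 7.5). NADPH-generating system: 2 mM NADP⁺, 20 mM glucose 6-phosphate, 2 units/ml G6PDH, 10 mM MgCl₂. Incubation ran 2 h at 37°C with shaking; insect-cell control supersomes served as control. Acetonitrile stop, supernatant concentrated, then radio-HPLC, LC-MS and LC-MS/MS.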

For another data set, the target named is Cytochrome P450 2D6 (Homo sapiens, UniProt P10635). The data set is described as follows: Activity of human CYP2D6 expressed in microsomes isolated from baculovirus infected insect cell assessed as enzyme-mediated compound formation treated with [14C]-rivoglitazone at 20 uM after 2 hrs by radio-HPLC/LC-MS/MS analysis in presence of NADPH-generating system. Format: ADME. In outline: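 Baculovirus-insect-cell microsomes expressing the human CYP (1 mg/ml protein) were incubated with [14C]rivoglitazone (20 μM) in 50 mM potassium phosphate (pH 7.4) or 100 mM Tris-HCl (pH 7.5) with an NADPH-generating system (2 mM NADP+, 20 mM glucose 6-phosphate, 2 units/ml G6PDH, 10 mM MgCl2) for 2 h at 37°C. Insect-cell control supersomes served as the control. Reactions were stopped with acetonitrile, and the concentrated supernatants were analysed by radio-HPLC, LC-MS and LC-MS/MS.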

Consider two compounds from ChEMBL document CHEMBL3526048, “In vitro metabolism of rivoglitazone, a novel peroxisome proliferator-activated receptor γ agonist, in rat, monkey, and human liver microsomes and freshly isolated hepatocytes” (Drug Metab Dispos, 2011).

Sequence of Cytochrome P450 3A5 (P20815 whole entry): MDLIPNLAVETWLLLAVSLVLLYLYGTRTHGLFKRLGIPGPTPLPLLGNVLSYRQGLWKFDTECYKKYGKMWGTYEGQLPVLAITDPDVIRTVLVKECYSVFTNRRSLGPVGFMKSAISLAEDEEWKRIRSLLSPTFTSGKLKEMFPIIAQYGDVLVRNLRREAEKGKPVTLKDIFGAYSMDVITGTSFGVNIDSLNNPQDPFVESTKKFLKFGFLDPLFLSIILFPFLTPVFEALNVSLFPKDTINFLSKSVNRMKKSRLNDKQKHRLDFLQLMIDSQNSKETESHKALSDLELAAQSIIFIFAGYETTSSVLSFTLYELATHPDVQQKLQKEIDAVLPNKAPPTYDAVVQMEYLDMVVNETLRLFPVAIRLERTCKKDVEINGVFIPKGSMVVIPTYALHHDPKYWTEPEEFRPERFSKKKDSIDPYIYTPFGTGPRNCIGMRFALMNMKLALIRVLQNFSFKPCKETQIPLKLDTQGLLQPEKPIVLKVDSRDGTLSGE
Sequence of Cytochrome P450 2D6 (P10635 whole entry): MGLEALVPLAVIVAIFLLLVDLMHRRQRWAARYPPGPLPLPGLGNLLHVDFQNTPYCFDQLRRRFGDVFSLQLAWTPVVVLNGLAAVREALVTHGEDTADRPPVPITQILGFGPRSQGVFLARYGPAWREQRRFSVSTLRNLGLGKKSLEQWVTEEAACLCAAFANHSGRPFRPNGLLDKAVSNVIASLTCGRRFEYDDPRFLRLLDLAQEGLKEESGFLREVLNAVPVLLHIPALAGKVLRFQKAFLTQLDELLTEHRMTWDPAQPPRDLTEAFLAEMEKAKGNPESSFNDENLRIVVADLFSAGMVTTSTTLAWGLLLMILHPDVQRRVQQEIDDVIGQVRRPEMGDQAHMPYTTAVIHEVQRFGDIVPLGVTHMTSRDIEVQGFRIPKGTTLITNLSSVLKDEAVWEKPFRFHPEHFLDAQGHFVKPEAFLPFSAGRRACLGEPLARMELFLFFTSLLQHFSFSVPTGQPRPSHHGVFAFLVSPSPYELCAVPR
Sequence of Cytochrome P450 3A4 (P08684 whole entry): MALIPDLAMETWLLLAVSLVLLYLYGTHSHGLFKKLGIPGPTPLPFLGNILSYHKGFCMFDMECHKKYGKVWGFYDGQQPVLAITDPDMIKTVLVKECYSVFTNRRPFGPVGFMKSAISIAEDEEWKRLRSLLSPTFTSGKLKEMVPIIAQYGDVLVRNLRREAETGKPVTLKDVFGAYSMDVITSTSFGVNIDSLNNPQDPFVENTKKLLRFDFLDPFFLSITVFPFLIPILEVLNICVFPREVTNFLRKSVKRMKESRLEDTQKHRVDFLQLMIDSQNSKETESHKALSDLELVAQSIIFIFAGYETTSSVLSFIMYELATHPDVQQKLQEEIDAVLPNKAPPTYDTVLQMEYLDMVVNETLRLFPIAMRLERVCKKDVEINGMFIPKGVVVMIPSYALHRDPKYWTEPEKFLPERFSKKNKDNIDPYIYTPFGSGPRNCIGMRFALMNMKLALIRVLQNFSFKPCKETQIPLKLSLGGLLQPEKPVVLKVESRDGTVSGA

For the compound `COc1ccc2nc(COc3ccc(C[14CH]4SC(=O)NC4=O)cc3)n(C)c2c1.Cl` (racemic), the Drug metabolism result in data set [1] is reported as “metabolite_not_detected”; in data set [2], “metabolite_detected”; in data set [3], “metabolite_not_detected”; at Cytochrome P450 3A4 it was “metabolite_detected”; in data set [4], “metabolite_detected”; on Cytochrome P450 3A5, “metabolite_not_detected”.
`COc1ccc2nc(COc3ccc(CC(S)C(=O)O)cc3)n(C)c2c1` (configuration not stated): the Drug metabolism result on Cytochrome P450 2D6 is on record as “metabolite_detected”.
